How the values were obtained:
[1] = biological target: T1, Integrin alpha-5/beta-1 (Homo sapiens, UniProt P05556+P08648); assay: Inhibition of integrin alpha-5-beta-1 receptor by ELISA; type: protein-complex assay
Method in brief: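 Wells coated overnight at 4°C with fibronectin (0.25 µg/mL) at pH 9.6, then blocked with 3% BSA. Bound integrin was detected with anti-human-Fc-HRP, TMB, A450. IC50 was taken from the curve turning point.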

[2] = biological target: Integrin alpha-V/beta-3 (Homo sapiens, UniProt P05106+P06756); assay: Inhibition of integrin alpha-V-beta-3 receptor by ELISA; type: protein-complex assay
Method in brief: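 Vitronectin-coated wells (1 µg/mL) were blocked with 3% BSA/PBS-Tween. Soluble αvβ3 (1 µg/mL) was incubated with serially diluted inhibitor for 1 h at RT in Tris/NaCl/MnCl2/BSA buffer. Binding was read with anti-αvβ3 plus anti-mouse-HRP, then TMB, absorbance 450 nm. IC50 was taken at the turning point of the inhibition curve.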

[3] = biological target: Integrin alpha-V/beta-5 (Homo sapiens, UniProt P06756+P18084); assay: Inhibition of integrin alpha-V-beta-5 receptor by ELISA; type: protein-complex assay
Method in brief: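 ELISA on vitronectin coating (5 µg/mL). Soluble αvβ5 (1.5 µg/mL) was incubated with serially diluted inhibitor for 1 h at RT in Tris pH 7.6, NaCl, 1 mM each MnCl2/MgCl2/CaCl2, BSA, 0.05% Tween 20. Detection used anti-αvβ5 and anti-mouse-HRP, TMB, A450. IC50 was the inflection point.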

[4] = biological target: Integrin alpha-IIb/beta-3 (Homo sapiens, UniProt P05106+P08514); assay: Inhibition of integrin alpha-2b-beta-3 receptor by ELISA; type: protein-complex assay
Method in brief: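 Solid-phase ELISA. Wells coated with fibrinogen (10 µg/mL) and blocked with 3% BSA in PBS/0.1% Tween 20 for 1 h at RT. Soluble αIIbβ3 (5 µg/mL) was incubated with serially diluted inhibitor in Tris pH 7.6, 150 mM NaCl, 1 mM MnCl2/MgCl2/CaCl2, 1 mg/mL BSA for 1 h at RT. Detection used anti-CD41b then anti-mouse-HRP, TMB, A450. IC50 was taken as the curve turning point.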

[5] = Inhibition of integrin alpha-3b-beta-1 receptor by ELISA; parameters: species or system Homo sapiens
Method in brief: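 Solid-phase ELISA. Wells coated with laminin (5 µg/mL) and blocked with 3% BSA/PBS-Tween. Soluble α3β1 (2 µg/mL) was incubated with serially diluted inhibitor in Tris pH 7.6, NaCl, 1 mM MnCl2, BSA, 0.05% Tween 20 for 1 h at RT. Detection used polyclonal anti-α3β1 then anti-rabbit-HRP, TMB/H2SO4, absorbance 450 nm. IC50 was taken as the inflection point.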

[6] = organism: Homo sapiens; assay: Selectivity for integrin alpha5beta1 over alphaVbeta3 receptor
[7] = organism: Homo sapiens; assay: Selectivity for integrin alpha-5-beta-1 over alphaVbeta5 receptor
[8] = organism: Homo sapiens; assay: Selectivity for integrin alpha-5-beta-1 over alpha2bbeta3 receptor
[9] = organism: Homo sapiens; assay: Selectivity for integrin alpha5beta1 over alpha-3-beta-1 receptor
[10] = Stability in human microsome at 1 uM after 1 hr; type: ADME; conditions: microsomes, read-out: Stability
Method in brief: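 Compound at 1 µM was incubated with human microsomes for 1 h, and the percentage remaining was recorded.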

[11] = biological target: T1, Integrin alpha-5/beta-1; assay: Inhibition of integrin alpha-5-beta-1 receptor expressed in HEK293 cells; type: cell-based
Method in brief: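 HEK293 cells with endogenous α5β1 were tested for adhesion to fibronectin. IC50 was determined.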

Sequence of Integrin alpha-V/beta-3 (P05106 27-788 limits assumed): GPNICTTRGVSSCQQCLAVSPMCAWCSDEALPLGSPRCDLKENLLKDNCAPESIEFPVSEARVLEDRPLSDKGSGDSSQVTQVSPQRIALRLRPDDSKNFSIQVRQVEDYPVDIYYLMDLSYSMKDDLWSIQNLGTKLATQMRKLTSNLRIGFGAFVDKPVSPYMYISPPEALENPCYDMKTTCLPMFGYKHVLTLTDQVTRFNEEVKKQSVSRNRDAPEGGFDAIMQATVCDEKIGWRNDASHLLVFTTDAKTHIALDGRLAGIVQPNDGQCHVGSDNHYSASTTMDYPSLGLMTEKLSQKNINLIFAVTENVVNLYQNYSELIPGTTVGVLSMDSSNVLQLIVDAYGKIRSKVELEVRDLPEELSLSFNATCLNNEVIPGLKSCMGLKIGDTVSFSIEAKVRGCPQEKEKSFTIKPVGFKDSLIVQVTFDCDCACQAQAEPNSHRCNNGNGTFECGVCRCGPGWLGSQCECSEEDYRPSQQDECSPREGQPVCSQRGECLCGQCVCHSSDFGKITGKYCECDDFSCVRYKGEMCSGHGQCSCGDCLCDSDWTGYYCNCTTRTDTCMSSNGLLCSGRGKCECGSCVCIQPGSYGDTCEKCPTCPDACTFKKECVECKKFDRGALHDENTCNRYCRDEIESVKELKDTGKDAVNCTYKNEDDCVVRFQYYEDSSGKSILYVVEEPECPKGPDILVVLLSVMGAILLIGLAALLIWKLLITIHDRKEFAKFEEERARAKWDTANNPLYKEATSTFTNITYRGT
Sequence of Integrin alpha-V/beta-3 (P06756 31-889 limits assumed): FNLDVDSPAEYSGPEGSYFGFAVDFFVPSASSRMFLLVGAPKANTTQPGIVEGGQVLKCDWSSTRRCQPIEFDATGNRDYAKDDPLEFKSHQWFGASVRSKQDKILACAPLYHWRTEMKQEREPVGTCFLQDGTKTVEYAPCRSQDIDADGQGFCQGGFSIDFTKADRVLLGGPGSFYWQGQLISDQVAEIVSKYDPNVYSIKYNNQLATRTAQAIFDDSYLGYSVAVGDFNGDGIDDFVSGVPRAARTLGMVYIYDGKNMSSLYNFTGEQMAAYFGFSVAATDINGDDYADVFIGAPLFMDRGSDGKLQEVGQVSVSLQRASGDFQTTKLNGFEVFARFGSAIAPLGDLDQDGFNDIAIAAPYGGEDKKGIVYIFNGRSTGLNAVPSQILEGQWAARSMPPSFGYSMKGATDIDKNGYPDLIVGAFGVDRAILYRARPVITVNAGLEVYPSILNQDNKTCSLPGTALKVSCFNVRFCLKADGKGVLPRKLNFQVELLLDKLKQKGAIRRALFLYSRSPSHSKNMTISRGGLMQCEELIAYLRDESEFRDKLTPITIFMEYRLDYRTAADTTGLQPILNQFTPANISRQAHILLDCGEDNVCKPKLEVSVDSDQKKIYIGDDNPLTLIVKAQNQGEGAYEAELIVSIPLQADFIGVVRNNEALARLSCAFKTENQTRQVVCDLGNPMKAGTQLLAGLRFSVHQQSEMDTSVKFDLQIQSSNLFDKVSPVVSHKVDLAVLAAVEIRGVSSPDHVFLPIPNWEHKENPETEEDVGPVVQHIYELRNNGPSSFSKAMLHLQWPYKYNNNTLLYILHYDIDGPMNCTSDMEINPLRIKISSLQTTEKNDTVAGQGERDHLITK
Sequence of Integrin alpha-V/beta-3 (P06756 891-1048 limits assumed): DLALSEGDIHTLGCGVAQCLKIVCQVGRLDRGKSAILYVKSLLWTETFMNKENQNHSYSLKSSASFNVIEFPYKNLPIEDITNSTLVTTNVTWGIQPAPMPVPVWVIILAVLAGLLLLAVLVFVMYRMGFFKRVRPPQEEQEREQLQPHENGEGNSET
Sequence of Integrin alpha-IIb/beta-3 (P05106 27-788 limits assumed): as the sequence (P05106 27-788 limits assumed) above
Sequence of Integrin alpha-IIb/beta-3 (P08514 32-887 limits assumed): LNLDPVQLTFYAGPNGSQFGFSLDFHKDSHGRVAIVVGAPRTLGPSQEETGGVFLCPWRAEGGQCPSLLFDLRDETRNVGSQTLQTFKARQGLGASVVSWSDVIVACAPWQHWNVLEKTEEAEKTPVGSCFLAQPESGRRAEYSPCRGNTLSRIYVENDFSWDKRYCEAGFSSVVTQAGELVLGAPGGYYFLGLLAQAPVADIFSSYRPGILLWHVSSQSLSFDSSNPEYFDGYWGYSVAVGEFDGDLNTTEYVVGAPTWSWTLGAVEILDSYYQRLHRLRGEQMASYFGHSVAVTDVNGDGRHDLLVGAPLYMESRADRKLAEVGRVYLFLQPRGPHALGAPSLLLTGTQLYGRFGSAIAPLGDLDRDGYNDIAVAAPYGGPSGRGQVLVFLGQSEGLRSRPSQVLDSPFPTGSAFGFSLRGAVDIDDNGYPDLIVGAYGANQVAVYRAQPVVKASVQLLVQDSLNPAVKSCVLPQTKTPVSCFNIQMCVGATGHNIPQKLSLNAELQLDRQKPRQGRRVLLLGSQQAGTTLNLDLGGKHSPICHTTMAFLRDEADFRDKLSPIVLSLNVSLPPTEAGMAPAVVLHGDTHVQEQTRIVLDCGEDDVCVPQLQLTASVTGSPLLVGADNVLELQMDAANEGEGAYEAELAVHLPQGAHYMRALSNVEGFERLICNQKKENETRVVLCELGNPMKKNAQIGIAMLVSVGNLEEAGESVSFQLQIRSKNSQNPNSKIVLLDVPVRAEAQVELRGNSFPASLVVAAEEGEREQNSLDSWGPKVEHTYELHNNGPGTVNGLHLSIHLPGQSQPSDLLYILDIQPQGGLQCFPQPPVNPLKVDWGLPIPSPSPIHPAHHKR
Sequence of Integrin alpha-IIb/beta-3 (P08514 891-1039 limits assumed): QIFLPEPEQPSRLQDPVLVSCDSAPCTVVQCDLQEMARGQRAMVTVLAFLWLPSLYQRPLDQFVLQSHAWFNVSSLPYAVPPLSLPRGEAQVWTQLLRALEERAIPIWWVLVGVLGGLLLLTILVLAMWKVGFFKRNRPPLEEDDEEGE
Sequence of Integrin alpha-V/beta-5 (P06756 31-889 limits assumed): as the sequence (P06756 31-889 limits assumed) above
Sequence of Integrin alpha-V/beta-5 (P06756 891-1048 limits assumed): as the sequence (P06756 891-1048 limits assumed) above
Sequence of Integrin alpha-V/beta-5 (P18084 24-799 limits assumed): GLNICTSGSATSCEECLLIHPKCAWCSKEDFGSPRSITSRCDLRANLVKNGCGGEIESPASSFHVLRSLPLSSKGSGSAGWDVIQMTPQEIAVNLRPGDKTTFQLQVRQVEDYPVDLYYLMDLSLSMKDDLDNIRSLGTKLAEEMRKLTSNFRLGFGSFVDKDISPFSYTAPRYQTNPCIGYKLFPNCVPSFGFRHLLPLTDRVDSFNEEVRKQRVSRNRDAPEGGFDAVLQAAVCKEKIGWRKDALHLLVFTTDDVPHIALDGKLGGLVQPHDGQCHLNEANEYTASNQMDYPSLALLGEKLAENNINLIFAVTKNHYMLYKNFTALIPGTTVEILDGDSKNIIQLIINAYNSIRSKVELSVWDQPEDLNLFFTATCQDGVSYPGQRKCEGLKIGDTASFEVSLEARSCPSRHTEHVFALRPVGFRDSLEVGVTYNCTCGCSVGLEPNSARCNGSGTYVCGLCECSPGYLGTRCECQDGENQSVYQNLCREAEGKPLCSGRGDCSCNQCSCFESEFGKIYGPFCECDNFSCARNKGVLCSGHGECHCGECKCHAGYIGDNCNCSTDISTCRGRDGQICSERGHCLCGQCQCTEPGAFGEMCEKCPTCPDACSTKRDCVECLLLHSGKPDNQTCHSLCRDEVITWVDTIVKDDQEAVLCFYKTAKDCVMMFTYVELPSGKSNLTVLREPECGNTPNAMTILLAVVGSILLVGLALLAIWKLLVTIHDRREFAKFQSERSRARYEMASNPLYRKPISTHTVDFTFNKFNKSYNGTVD

Row | SMILES | IC50 [1] | IC50 [2] | IC50 [3] | IC50 [4] | IC50 [5] | other results
1 | CC(C)(C)CC(=O)N1C[C@H](OCC(=O)NC[C@H](NC(=O)C2(C)CCCCC2)C(=O)O)C[C@H]1CNc1ccccn1 | 1.4 nM | 1600 nM | 2300 nM | > 50000 nM | – | –
2 | O=C(CO[C@@H]1C[C@@H](CNc2ccccn2)N(C(=O)OCc2ccccc2)C1)NC[C@H](NS(=O)(=O)c1ccccc1)C(=O)O | 86 nM | 6.3 nM | 260 nM | 12000 nM | – | –
3 | COc1ccnc(NC[C@@H]2C[C@@H](OCC(=O)NC[C@H](NC(=O)C3(C)CCCCC3)C(=O)O)CN2C(=O)OCc2ccccc2)c1 | 0.8 nM | 690 nM | 3100 nM | > 50000 nM | 30000 nM | –
4 | COC(=O)N1C[C@H](OCC(=O)NC[C@H](NS(=O)(=O)c2c(C)cc(C)cc2C)C(=O)O)C[C@H]1CNc1ccccn1 | 15 nM | 9 nM | – | – | – | –
5 | O=C(CO[C@@H]1C[C@@H](CNc2ccccn2)N(C(=O)OCc2ccccc2)C1)NC[C@H](NC(=O)c1ccccc1)C(=O)O | 155 nM | 140 nM | – | – | – | –
6 | Cc1cc(C)c(S(=O)(=O)N[C@@H](CNC(=O)CO[C@H]2CN[C@H](CNc3ccccn3)C2)C(=O)O)c(C)c1 | 286 nM | – | – | – | – | –
7 | COc1ccnc(NC[C@@H]2C[C@@H](OCC(=O)NC[C@H](NC(=O)c3c(C)cc(C)cc3C)C(=O)O)CN2C(=O)OCc2ccccc2)c1 | 0.54 nM | 3400 nM | 2700 nM | 50000 nM | 20000 nM | –
8 | Cc1cc(C)c(C(=O)N[C@@H](CNC(=O)CO[C@@H]2C[C@@H](CNc3ccccn3)N(C(=O)CC(C)(C)C)C2)C(=O)O)c(C)c1 | 1.6 nM | 16000 nM | > 50000 nM | > 50000 nM | – | –
9 | Cc1cc(C)c(S(=O)(=O)N[C@@H](CNC(=O)CO[C@@H]2C[C@@H](CNc3cccc(C)n3)N(C(=O)OCc3ccccc3)C2)C(=O)O)c(C)c1 | 231 nM | 21 nM | – | – | – | –
10 | Cc1cc(C)c(C(=O)N[C@@H](CNC(=O)CO[C@@H]2C[C@@H](CNc3ccccn3)N(C(=O)OCc3ccccc3)C2)C(=O)O)c(C)c1 | 3.5 nM | 30000 nM | 30000 nM | > 50000 nM | 36000 nM | Selectivity ratio [6]: 10000; Selectivity ratio [7]: 10000; Selectivity ratio [8]: 10000; Selectivity ratio [9]: 10000
11 | Cc1cc(C)c(S(=O)(=O)N[C@@H](CNC(=O)CO[C@@H]2C[C@@H](CNc3ccccn3)N(C(=O)CCc3ccccc3)C2)C(=O)O)c(C)c1 | 25 nM | 38 nM | – | – | – | –
12 | COc1ccnc(NC[C@@H]2C[C@@H](OCC(=O)NC[C@H](NC(=O)C3(C)CCCCC3)C(=O)O)CN2C(=O)CC(C)(C)C)c1 | 0.55 nM | 980 nM | 4300 nM | > 50000 nM | 50000 nM | –
13 | Cc1cc(C)c(S(=O)(=O)N[C@@H](CNC(=O)CO[C@@H]2C[C@@H](CNc3ccccn3)N(C(=O)CC(C)(C)C)C2)C(=O)O)c(C)c1 | 6 nM | 36 nM | 245 nM | 8000 nM | – | remaining at 1 h, 1 µM [10]: 70%
14 | CC1(C(=O)N[C@@H](CNC(=O)CO[C@@H]2C[C@@H](CNc3ccccn3)N(C(=O)OCc3ccccc3)C2)C(=O)O)CCCCC1 | 1.7 nM | 880 nM | 550 nM | > 50000 nM | – | –
15 | Cc1cc(C)c(S(=O)(=O)N[C@@H](CNC(=O)CO[C@@H]2C[C@@H](CNc3cc(Cl)ccn3)N(C(=O)OCc3ccccc3)C2)C(=O)O)c(C)c1 | 445 nM | – | – | – | – | –
16 | COc1ccnc(NC[C@@H]2C[C@@H](OCC(=O)NC[C@H](NS(=O)(=O)c3c(C)cc(C)cc3C)C(=O)O)CN2C(=O)CC(C)(C)C)c1 | 0.9 nM | 4 nM | 29 nM | 11000 nM | – | –
17 | COc1ccnc(NC[C@@H]2C[C@@H](OCC(=O)NC[C@H](NC(=O)c3c(C)cc(C)cc3C)C(=O)O)CN2C(=O)CC(C)(C)C)c1 | 0.55 nM | 3300 nM | 6800 nM | > 50000 nM | 13000 nM | IC50 [11]: 50 nM
18 | Cc1cc(C)c(S(=O)(=O)N[C@@H](CNC(=O)CO[C@@H]2C[C@@H](CNc3ccccn3)N(CCCc3ccccc3)C2)C(=O)O)c(C)c1 | 670 nM | – | – | – | – | –
19 | COc1ccnc(NC[C@@H]2C[C@@H](OCC(=O)NC[C@H](NS(=O)(=O)c3c(C)cc(C)cc3C)C(=O)O)CN2C(=O)OCc2ccccc2)c1 | 1.1 nM | 2.4 nM | 19 nM | 7.7 nM | – | –
20 | Cc1cc(C)c(S(=O)(=O)N[C@@H](CNC(=O)CO[C@@H]2C[C@@H](CNc3ccccn3)N(C(=O)OCc3ccccc3)C2)C(=O)O)c(C)c1 | – | 16 nM | 330 nM | – | > 200000 nM | remaining at 1 h, 1 µM [10]: 43%

— ChEMBL document CHEMBL1148701, “Design and synthesis of a new class of selective integrin alpha5beta1 antagonists” (J Med Chem, 2007)
